Laboratory results from ChEMBL document CHEMBL1132269, “Self-immolative anthracycline prodrugs for suicide gene therapy” (J Med Chem, 1999).
Several values for one entry are separate records, joined by “and”; a condition that tells them apart may be missing. Identical values can stand only once.

Key:
CPG2 (carboxypeptidase) = assay: Half life period in the presence of CPG2 (carboxypeptidase) enzyme; assay type: ADME
Summary of the method: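 Prodrug at 100 μM in phosphate-buffered saline (pH 7.4), 37 °C, with 50 mU CPG2; timed samples analysed by reverse-phase HPLC, absorbance 500 nm. Plots linear on linear axes, so apparent half-life taken as time for concentration to fall to half its starting value.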

MDA-MB-361 [1] = assay: The compound was tested for intracellular cytotoxicity against MDA MB 361(mammary carcinoma cell line) expressing LacZ (beta-galactosidase).; assay type: functional, cell-based; details: Homo sapiens
Summary of the method: (§1)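 MDA MB 361 breast carcinoma cells stably expressing surface-tethered CPG2 (stCPG2(Q)3), intracellular CPG2 (CPG2*) or control beta-galactosidase (LacZ). Compounds dissolved in DMSO at 10 mM (stock) just before treatment. After exposure, cells harvested and reseeded in quadruplicate at ~2 × 10^3 cells/well. Cells fixed and stained with sulforhodamine-B once control plates reached confluence, absorbance read at 590 nm. Growth expressed as % of control, IC50 interpolated.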

[2] = Half life period in the absence of CPG2 (carboxypeptidase) enzyme; assay type: ADME
Summary of the method: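 Prodrug at 100 μM in phosphate-buffered saline (pH 7.4), 37 °C, without enzyme; samples injected at timed intervals on reverse-phase HPLC, isocratic methanol/water/10 mM NaH2PO4 (pH 5.0), detection at 500 nm. Chemical half-life from slope of semilog plot.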

MDA-MB-361 [3] = assay: The compound was tested for extracellular cytotoxicity against MDA MB 361(mammary carcinoma cell line) in the presence of stCPG2 prodrug; assay type: functional, cell-based; details: Homo sapiens
Summary of the method: (§2)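 Cytotoxicity differential: ratio of a prodrug's IC50 in MDA MB 361 cells expressing stCPG2(Q)3 or CPG2* to its IC50 in LacZ control cells. IC50 values come from a sulforhodamine-B growth assay (cells reseeded in quadruplicate after treatment, stained at control confluence, A590, % control growth, interpolation). Prodrug:drug ratio taken in LacZ cells.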

MDA-MB-361 [4] = assay: The compound was tested for intracellular cytotoxicity against MDA MB 361(mammary carcinoma cell line) in the presence of CPG2 prodrug; assay type: functional, cell-based; details: Homo sapiens; summary of the method: as §2
[5] = Ratio of the intracellular cytotoxicities against MDA MB 361(mammary carcinoma cell line) expressing LacZ (beta-galactosidase). between prodrug and drug.; assay type: functional
Summary of the method: (§3)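 MDA MB 361 cells stably expressing surface-tethered CPG2 (stCPG2(Q)3) or β-galactosidase control (LacZ) treated with compound (10 mM DMSO stock made fresh), then reseeded in quadruplicate at ~2 × 10^3 cells/well; fixed and sulforhodamine-B stained when controls confluent, A590. IC50 interpolated from % control growth; ratio = LacZ vs stCPG2(Q)3 IC50 or prodrug vs drug IC50 in LacZ cells.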

[6] = Ratio of the extracellular cytotoxicities against MDA MB 361(mammary carcinoma cell line) expressing LacZ and carboxypeptidase stCPG2 of the prodrug.; assay type: functional; summary of the method: as §3
MDA-MB-361 [7] = assay: The compound was tested for intracellular cytotoxicity against MDA MB 361(mammary carcinoma cell line) expressing carboxypeptidase G2(CPG2).; assay type: functional, cell-based; details: Homo sapiens; summary of the method: as §1
MDA-MB-361 [8] = assay: The compound was tested for extracellular cytotoxicity against MDA MB 361(mammary carcinoma cell line) expressing carboxypeptidase stCPG2.; assay type: functional, cell-based; details: Homo sapiens; summary of the method: as §1

Structure (SMILES)	half-life (CPG2 (carboxypeptidase))	IC50 (MDA-MB-361 [1])	half-life [2]	IC50 (MDA-MB-361 [3])	IC50 (MDA-MB-361 [4])	Ratio [5]	Ratio [6]	IC50 (MDA-MB-361 [7])	IC50 (MDA-MB-361 [8])
COc1cccc2c1C(=O)c1c(O)c3c(c(O)c1C2=O)C[C@@](O)(C(C)=O)C[C@@H]3OC1CC(NC(=O)OCc2ccc(NC(=O)NC(CCC(=O)O)C(=O)O)cc2)C(O)C(C)O1 (stereo partly drawn)	0.645 h	112 nM	19.8 h	29 nM	123 nM	6.6			
COc1cccc2c1C(=O)c1c(O)c3c(c(O)c1C2=O)C[C@@](O)(C(=O)CO)C[C@@H]3OC1CC(NC(=O)OCc2ccc(NC(=O)NC(CCC(=O)O)C(=O)O)cc2)C(O)C(C)O1 (stereo partly drawn)	0.7 h	256 nM	15.8 h	24 nM	47 nM	21.3	5.4 and 10.7		
COc1cccc2c1C(=O)c1c(O)c3c(c(O)c1C2=O)C[C@@](O)(C(=O)CO)C[C@@H]3OC1CC(NC(=O)OCc2ccc(OC(=O)NC(CCC(=O)O)C(=O)O)cc2)C(O)C(C)O1 (stereo partly drawn)	4.46 h	279 nM	28.4 h	92 nM	204 nM	23.3	1.4 and 3		
COc1cccc2c1C(=O)c1c(O)c3c(c(O)c1C2=O)C[C@@](O)(C(C)=O)C[C@@H]3OC1CC(NC(=O)OCc2ccc(OC(=O)NC(CCC(=O)O)C(=O)O)cc2)C(O)C(C)O1 (stereo partly drawn)	2.21 h	115 nM	24.7 h	177 nM	405 nM	6.8	0.3 and 0.7		
COc1cccc2c1C(=O)c1c(O)c3c(c(O)c1C2=O)C[C@@](O)(C(C)=O)C[C@@H]3O[C@H]1C[C@H](N)[C@H](O)[C@H](C)O1 [DAUNORUBICIN]		17 nM		21 nM	36 nM				
COc1cccc2c1C(=O)c1c(O)c3c(c(O)c1C2=O)C[C@@](O)(C(=O)CO)C[C@@H]3O[C@H]1C[C@H](N)[C@H](O)[C@H](C)O1 [DOXORUBICIN]		12 nM						33 nM	18 nM
